# Laboratory results: ChEMBL document CHEMBL4428053, “Application of a Parallel Synthetic Strategy in the Discovery of Biaryl Acyl Sulfonamides as Efficient and Selective NaV1.7 Inhibitors” (J Med Chem, 2016)
# Activity calls are given as the source filed them. The calls are words filed in the database; no cut-off is given here.
# Experiments:
# [1] = biological target: Voltage-gated inwardly rectifying potassium channel KCNH2 (Homo sapiens, UniProt Q12809)
# [2] = biological target: T1, Sodium channel protein type 9 subunit alpha (Homo sapiens, UniProt Q15858); assay: Inhibition of human Nav1.7 expressed in HEK293 cells at 5 uM incubated for 3 to 5 mins at -125 mV holding potential by electrophysiology assay relative to control; assay type: cell-based
# Target sequence in this assay (Q15858 whole entry, looked up): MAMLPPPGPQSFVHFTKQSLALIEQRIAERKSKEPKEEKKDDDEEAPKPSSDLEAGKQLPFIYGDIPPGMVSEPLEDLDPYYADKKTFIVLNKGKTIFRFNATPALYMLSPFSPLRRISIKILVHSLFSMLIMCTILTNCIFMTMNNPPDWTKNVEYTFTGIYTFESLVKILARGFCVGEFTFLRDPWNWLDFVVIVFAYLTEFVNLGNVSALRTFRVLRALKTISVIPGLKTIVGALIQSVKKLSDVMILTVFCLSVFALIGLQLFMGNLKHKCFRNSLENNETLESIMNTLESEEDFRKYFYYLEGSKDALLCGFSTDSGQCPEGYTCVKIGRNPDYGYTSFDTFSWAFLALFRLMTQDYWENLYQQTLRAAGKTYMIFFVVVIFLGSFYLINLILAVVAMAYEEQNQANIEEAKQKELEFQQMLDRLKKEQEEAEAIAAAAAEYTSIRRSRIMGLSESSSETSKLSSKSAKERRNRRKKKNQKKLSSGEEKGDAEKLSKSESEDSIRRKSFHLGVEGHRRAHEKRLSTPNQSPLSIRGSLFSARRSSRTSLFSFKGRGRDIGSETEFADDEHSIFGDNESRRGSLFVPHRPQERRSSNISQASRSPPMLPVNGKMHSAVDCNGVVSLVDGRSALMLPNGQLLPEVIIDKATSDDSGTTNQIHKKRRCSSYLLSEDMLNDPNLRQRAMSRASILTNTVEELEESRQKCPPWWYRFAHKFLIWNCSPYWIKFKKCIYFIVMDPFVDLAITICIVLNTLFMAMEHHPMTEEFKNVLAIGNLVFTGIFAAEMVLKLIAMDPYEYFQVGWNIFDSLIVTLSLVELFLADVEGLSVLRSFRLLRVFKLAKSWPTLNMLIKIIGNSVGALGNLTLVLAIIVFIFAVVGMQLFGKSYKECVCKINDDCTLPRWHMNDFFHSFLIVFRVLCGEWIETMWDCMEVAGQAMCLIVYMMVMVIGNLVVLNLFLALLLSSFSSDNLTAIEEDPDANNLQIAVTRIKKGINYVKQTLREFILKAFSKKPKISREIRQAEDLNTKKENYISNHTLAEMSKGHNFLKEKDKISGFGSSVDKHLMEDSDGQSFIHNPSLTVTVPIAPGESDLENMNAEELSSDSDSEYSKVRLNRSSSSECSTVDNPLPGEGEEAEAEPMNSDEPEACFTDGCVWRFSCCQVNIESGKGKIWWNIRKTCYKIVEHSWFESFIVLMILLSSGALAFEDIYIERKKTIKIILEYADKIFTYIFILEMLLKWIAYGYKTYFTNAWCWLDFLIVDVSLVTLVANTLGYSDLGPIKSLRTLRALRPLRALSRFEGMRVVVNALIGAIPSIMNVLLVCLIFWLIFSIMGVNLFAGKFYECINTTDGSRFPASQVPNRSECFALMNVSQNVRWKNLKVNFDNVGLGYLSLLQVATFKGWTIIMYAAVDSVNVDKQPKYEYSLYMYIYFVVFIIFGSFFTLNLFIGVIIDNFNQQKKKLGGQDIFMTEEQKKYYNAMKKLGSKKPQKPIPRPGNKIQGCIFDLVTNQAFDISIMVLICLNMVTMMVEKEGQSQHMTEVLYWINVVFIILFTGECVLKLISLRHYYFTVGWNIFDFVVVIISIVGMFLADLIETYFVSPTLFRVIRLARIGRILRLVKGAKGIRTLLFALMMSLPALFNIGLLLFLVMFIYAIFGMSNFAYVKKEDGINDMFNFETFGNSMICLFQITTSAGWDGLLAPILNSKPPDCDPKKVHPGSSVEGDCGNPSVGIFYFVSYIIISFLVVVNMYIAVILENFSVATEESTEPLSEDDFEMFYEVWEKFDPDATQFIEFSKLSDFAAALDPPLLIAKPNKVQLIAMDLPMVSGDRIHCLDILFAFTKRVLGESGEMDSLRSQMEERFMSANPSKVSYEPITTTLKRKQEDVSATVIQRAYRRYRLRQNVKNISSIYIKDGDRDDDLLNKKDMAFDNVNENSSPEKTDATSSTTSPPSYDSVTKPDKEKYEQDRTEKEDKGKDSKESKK
# [3] = biological target: T1, Sodium channel protein type 9 subunit alpha; assay: Inhibition of human Nav1.7 expressed in HEK293 cells incubated for 3 to 5 mins at -125 mV holding potential by electrophysiology assay; assay type: cell-based
# Target sequence in this assay (Q15858 whole entry): as the sequence (Q15858 whole entry, looked up) above
# [4] = in vitro; conditions: human, liver microsomes
# [5] = in vitro; conditions: rat, liver microsomes
# [6] = biological target: Sodium channel protein type 5 subunit alpha (Homo sapiens, UniProt Q14524); assay: Inhibition of human Nav1.5 expressed in HEK293 cells incubated for 3 to 5 mins at -50 mV holding potential by electrophysiology assay; assay type: cell-based
# [7] = Clearance in Harlan rat at 1 mg/kg, iv by LC-MS/MS analysis; assay type: ADME, organism-based; conditions: in vivo
# Outline: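 Male fed rats. The IV dose was given in 100% DMSO. The oral dose was given in 1% Tween 80, 2% HPMC, 97% water/NaOH (pH 8.5).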
# [8] = Protein binding in rat plasma at 5 uM after 45 mins by LC-MS/MS analysis; assay type: ADME, cell-free; conditions: read-out: PPB
# [9] = species: Homo sapiens; assay: Selectivity ratio of IC50 for human Nav1.5 expressed in HEK293 cells to human Nav1.7 expressed in HEK293 cells; assay type: cell-based
# Outline: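 IC50s come from PatchXpress automated electrophysiology, and the ratio divides the hNav1.5 IC50 by the hNav1.7 IC50. For hNav1.7, cells were held at a voltage giving 20-50% channel inactivation. For hNav1.5, cells were held at -50 mV on the same platform.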
# [10] = biological target: T2, Cytochrome P450 3A4 (Homo sapiens, UniProt P08684)
# T2 sequence (P08684 whole entry): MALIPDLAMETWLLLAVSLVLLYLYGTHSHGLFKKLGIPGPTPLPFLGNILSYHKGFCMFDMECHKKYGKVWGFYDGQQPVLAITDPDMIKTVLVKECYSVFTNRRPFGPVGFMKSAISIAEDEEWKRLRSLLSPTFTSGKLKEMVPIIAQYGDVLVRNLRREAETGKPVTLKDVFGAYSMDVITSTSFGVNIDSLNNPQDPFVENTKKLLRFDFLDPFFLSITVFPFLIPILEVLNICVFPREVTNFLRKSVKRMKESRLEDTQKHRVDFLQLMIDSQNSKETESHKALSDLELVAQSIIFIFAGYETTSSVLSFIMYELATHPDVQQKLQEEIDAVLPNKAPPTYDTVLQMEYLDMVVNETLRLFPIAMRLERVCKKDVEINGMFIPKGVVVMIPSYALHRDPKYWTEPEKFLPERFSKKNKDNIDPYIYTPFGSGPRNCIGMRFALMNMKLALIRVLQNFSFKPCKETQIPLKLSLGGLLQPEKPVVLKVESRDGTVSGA
# [11] = biological target: T3, Cytochrome P450 2D6 (Homo sapiens, UniProt P10635)
# T3 sequence (P10635 whole entry): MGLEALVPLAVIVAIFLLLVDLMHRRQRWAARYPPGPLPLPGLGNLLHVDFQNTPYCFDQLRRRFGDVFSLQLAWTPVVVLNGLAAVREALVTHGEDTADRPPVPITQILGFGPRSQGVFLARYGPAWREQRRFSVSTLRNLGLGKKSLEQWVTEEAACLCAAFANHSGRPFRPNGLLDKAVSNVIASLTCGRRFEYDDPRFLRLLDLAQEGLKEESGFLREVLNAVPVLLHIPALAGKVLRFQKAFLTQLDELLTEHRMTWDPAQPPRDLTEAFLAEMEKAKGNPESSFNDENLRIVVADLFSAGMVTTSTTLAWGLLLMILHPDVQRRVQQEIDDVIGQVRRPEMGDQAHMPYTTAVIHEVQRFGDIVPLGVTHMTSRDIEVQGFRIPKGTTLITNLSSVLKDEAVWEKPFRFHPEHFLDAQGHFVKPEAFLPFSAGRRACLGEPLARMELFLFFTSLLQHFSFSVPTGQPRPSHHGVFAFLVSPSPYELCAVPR
# [12] = biological target: T4, Cytochrome P450 2C9 (Homo sapiens, UniProt P11712)
# T4 sequence (P11712 whole entry): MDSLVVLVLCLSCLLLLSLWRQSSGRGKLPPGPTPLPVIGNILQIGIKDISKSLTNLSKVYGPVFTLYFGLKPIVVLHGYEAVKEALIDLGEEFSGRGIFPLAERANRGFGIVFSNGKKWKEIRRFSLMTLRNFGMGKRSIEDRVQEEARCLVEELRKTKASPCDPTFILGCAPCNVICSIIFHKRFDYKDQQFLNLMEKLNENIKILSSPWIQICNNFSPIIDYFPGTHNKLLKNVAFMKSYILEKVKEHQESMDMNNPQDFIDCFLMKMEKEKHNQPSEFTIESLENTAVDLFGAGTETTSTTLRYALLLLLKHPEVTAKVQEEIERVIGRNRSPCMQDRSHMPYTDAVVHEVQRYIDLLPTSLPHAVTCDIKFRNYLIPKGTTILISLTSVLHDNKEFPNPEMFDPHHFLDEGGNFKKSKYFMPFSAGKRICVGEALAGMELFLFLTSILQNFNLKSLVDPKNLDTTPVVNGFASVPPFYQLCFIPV
# [13] = biological target: T2, Cytochrome P450 3A4; remark: listed apart in the source
# [14] = biological target: T3, Cytochrome P450 2D6; remark: listed apart in the source
# [15] = biological target: T4, Cytochrome P450 2C9; remark: listed apart in the source
# [16] = tested on: Mus musculus; assay: In vivo inhibition of Nav1.7 in C57BL/6 mouse assessed as reduction in histamine-induced scratching bouts at 30 mg/kg, po administered 4 hrs prior to histamine challenge measured for 15 mins; assay type: functional, organism-based
# Outline: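 Mice were dosed orally with vehicle, diphenhydramine (30 mg/kg, n = 8) or test article at 30 (n = 9), 100 (n = 10) or 300 (n = 10) mg/kg; vehicle n = 12. All groups received histamine intradermally. Total scratch bouts were counted, with unbound plasma concentration reported per dose. Statistics: one-way ANOVA with Dunnett's test versus vehicle.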
# Voltage-gated inwardly rectifying potassium channel KCNH2, sequence (Q12809 whole entry): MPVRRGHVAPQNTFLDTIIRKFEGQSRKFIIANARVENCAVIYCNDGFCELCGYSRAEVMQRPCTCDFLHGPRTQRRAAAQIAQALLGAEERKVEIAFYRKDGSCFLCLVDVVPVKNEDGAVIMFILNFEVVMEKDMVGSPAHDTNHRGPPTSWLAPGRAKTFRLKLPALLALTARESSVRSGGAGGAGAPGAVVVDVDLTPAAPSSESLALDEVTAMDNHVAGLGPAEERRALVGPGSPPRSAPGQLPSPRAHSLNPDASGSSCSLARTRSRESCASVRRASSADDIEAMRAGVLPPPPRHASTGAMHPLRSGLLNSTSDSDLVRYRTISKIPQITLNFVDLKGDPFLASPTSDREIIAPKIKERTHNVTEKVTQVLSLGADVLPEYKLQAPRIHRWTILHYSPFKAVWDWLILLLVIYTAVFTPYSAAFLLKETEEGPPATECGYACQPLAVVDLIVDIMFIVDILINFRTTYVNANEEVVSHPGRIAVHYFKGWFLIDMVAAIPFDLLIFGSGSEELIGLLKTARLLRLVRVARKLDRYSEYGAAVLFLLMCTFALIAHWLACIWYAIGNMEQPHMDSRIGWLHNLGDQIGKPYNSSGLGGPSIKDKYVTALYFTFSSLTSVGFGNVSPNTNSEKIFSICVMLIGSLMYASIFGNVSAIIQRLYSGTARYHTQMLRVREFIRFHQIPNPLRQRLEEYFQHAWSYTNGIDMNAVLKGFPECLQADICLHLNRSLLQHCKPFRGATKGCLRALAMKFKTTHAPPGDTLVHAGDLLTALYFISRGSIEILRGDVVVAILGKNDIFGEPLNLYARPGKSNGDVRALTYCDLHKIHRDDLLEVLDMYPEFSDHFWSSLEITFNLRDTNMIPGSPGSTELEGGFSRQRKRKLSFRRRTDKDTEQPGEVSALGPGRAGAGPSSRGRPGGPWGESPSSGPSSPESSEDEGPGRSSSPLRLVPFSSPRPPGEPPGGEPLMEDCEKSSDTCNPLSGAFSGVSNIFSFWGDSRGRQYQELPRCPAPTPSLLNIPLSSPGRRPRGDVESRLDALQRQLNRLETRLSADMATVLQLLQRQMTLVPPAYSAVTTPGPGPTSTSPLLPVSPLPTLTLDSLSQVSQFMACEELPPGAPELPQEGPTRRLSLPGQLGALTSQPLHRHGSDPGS
inhibition [2] [%],IC50 [3] [µM],microsomal CLint at 1 µM [4] [µL/min/mg],microsomal CLint at 1 µM [5] [µL/min/mg],Structure (SMILES),IC50 [6] [µM],further results
–,–,–,–,CS(=O)(=O)NC(=O)c1cc(F)c(COc2ccc(Cl)c(Cl)c2)cc1F,–,Ki [1]: > 30 µM
< 5,–,–,–,CS(=O)(=O)NC(=O)c1ccc2nc(-c3ccc(Cl)c(Cl)c3)cn2c1,–,–
< 5,–,–,–,CS(=O)(=O)NC(=O)CSCc1ccc(Cl)c(Cl)c1,–,–
–,> 42,22,< 14,Cc1cc(-c2cnc(OCC(C)C)c(Cl)c2)ccc1C(=O)NS(C)(=O)=O,–,–
–,1.24,–,–,CC(C)COc1ncc(-c2c(F)cc(C(=O)NS(C)(=O)=O)cc2F)cc1Cl,–,–
–,10.6,18,18,CC(C)COc1ncc(-c2ncc(C(=O)NS(C)(=O)=O)cc2F)cc1Cl,–,–
< 5,–,–,–,CS(=O)(=O)NC(=O)C1CC(=O)N(c2ccc(Cl)c(Cl)c2)C1 (stereo unspecified),–,–
–,0.66,27,22,CC(C)COc1ncc(-c2ccc(C(=O)NS(C)(=O)=O)cc2F)cc1Cl,23,–
–,–,385,40,COc1cc(C(=O)NS(C)(=O)=O)ccc1-c1cnc(N2CCC[C@H]2C(C)C)c(Cl)c1,2.5,–
< 5,–,–,–,CS(=O)(=O)NC(=O)CSCC(=O)Nc1ccc(Cl)c(Cl)c1,–,–
–,1.62,20,< 14,CC(C)COc1ncc(-c2ccc(C(=O)NS(C)(=O)=O)cc2C#N)cc1Cl,24,–
–,0.29,30,16.5,CC(C)COc1ncc(-c2ccc(C(=O)NS(C)(=O)=O)cc2Cl)cc1Cl,–,–
–,0.14,> 399,< 14,CC(C)COc1ncc(-c2ccc(C(=O)NS(C)(=O)=O)cc2OC(F)(F)F)cc1Cl,3.7,–
–,–,< 14,< 14,COc1cc(C(=O)NS(C)(=O)=O)ccc1-c1cnc(Oc2cc(Cl)cc(Cl)c2)c(C(F)F)c1,18.8,–
< 5,–,–,–,CS(=O)(=O)NC(=O)CCc1ccc(Cl)c(Cl)c1,–,–
< 5,–,–,–,CS(=O)(=O)NC(=O)CNC(=O)c1ccc(Cl)c(Cl)c1,–,–
–,0.109,< 14,< 14,COc1cc(C(=O)NS(C)(=O)=O)ccc1-c1cnc(OCc2ccc(Cl)cc2)c(Cl)c1,21,–
–,0.59,–,–,O=S(=O)(Nc1ncns1)c1ccc2c(-c3ccc(C(F)(F)F)c(Cl)c3)nccc2c1,27,Ki [1]: 2 µM
–,0.28,–,–,CS(=O)(=O)NC(=O)c1ccc2c(Oc3ccc(Cl)c(C(F)(F)F)c3)nccc2c1,14.4,Ratio IC50 [9]: > 40; Ki [1]: > 30 µM
< 5,–,–,–,CS(=O)(=O)NC(=O)Cc1ccc(NS(=O)(=O)c2ccc(Cl)c(Cl)c2)cc1,–,–
–,0.062,110,< 14,COc1cc(C(=O)NS(C)(=O)=O)c(F)cc1-c1cnc(OCC2(C)CC2)c(Cl)c1,–,–
–,0.2,–,–,CC(C)COc1ncc(Oc2nccc3cc(C(=O)NS(C)(=O)=O)ccc23)cc1Cl,–,–
< 5,–,–,–,CC(C)(C)OC(=O)N[C@@H](CC(=O)NS(C)(=O)=O)Cc1ccc(Cl)c(Cl)c1,–,–
–,1.19,14,< 14,CC(C)COc1ncc(-c2ccc(C(=O)NS(C)(=O)=O)cc2)cc1Cl,–,–
–,0.53,47,22,CC(C)COc1ncc(-c2cc(F)c(C(=O)NS(C)(=O)=O)cc2F)cc1Cl,> 30,Ki [1]: > 30 µM; IC50 [10]: > 50 µM; IC50 [11]: > 50 µM; IC50 [12]: 34.1 µM; IC50 [13]: 48.6 µM; IC50 [14]: > 50 µM; IC50 [15]: 34.7 µM
–,1.55,–,–,CS(=O)(=O)NC(=O)c1ccc2c(-c3ccc(C(F)(F)F)c(Cl)c3)nccc2c1,> 30,Ki [1]: > 30 µM
–,0.15,< 14,< 14,COc1cc(C(=O)NS(C)(=O)=O)ccc1-c1cnc(Oc2cc(Cl)cnc2OC)c(Cl)c1,11.6,–
–,0.028,< 14,< 14,COc1cc(C(=O)NS(C)(=O)=O)ccc1-c1cnc(Oc2cc(Cl)cc(Cl)c2)c(C(F)(F)F)c1,2.35,–

inhibition [2] [%],IC50 [3] [µM],microsomal CLint at 1 µM [4] [µL/min/mg],microsomal CLint at 1 µM [5] [µL/min/mg],Structure (SMILES),IC50 [6] [µM],further results
–,0.35,44,32,COc1cc(C(=O)NS(C)(=O)=O)ccc1-c1cnc(OCC(C)C)c(Cl)c1,> 30,–
–,0.55,102,17,COc1cc(C(=O)NS(C)(=O)=O)ccc1-c1cnc(OC2CCC2)c(Cl)c1,17.8,–
–,0.2,< 14,< 14,COc1cc(C(=O)NS(C)(=O)=O)ccc1-c1cnc(OCC2(C)CC2)c(Cl)c1,9.3,–
< 5,–,–,–,CS(=O)(=O)NC(=O)c1cc(-c2ccc(Cl)c(Cl)c2)on1,–,–
< 5,–,–,–,CS(=O)(=O)NC(=O)c1cc(-c2ccc(Cl)c(Cl)c2)[nH]n1,–,–
–,0.11,–,–,COc1cc(C(=O)NS(C)(=O)=O)c(F)cc1-c1cnc(OC2CCC2)c(Cl)c1,–,–
< 5,–,–,–,CS(=O)(=O)NC(=O)C(=O)c1cc(-c2ccc(Cl)c(Cl)c2)on1,–,–
< 5,–,–,–,CS(=O)(=O)NC(=O)C1CC(=O)N(Cc2ccc(Cl)c(Cl)c2)C1 (stereo unspecified),–,–
–,0.27,> 399,< 14,CC(C)COc1ncc(-c2ccc(C(=O)NS(C)(=O)=O)cc2C(F)(F)F)cc1Cl,3.1,–
–,10.7,–,–,CS(=O)(=O)NC(=O)c1ccc(-c2ccc(Cl)c(Cl)c2)cc1,> 42,Ki [1]: > 30 µM
–,> 42,26,< 14,CC(C)COc1ncc(-c2ccc(C(=O)NS(C)(=O)=O)c(Cl)c2)cc1Cl,–,–
< 5,–,–,–,CS(=O)(=O)NC(=O)C1CCN(C(=O)c2ccc(Cl)c(Cl)c2)C1 (stereo unspecified),–,–
–,–,–,–,CN(C)CCOC(c1ccccc1)c1ccccc1,–,inhibition [16]: Active
–,2.54,–,–,CS(=O)(=O)NC(=O)c1cc(F)c(-c2ccc(Cl)c(Cl)c2)cc1F,> 42,Ki [1]: > 30 µM
< 5,–,–,–,Cc1nn(-c2ccc(Cl)c(Cl)c2)c(C)c1C(=O)NS(C)(=O)=O,–,–
< 5,–,–,–,CS(=O)(=O)NC(=O)Cc1ccc(Cl)c(Cl)c1,–,–
–,–,39,15,COc1cc(C(=O)NS(C)(=O)=O)ccc1-c1cnc(Oc2cc(Cl)cc(Cl)c2)c(C#N)c1,16.1,"clearance [7]: 30 mL/min/kg; fraction unbound at 0.75 h, 5 µM [8]: < 0.001"
< 5,–,–,–,CS(=O)(=O)NC(=O)c1cc(-c2ccc(Cl)c(Cl)c2)nc2ccccc12,–,–
< 5,–,–,–,CS(=O)(=O)NC(=O)c1csc(Nc2ccc(Cl)c(Cl)c2)n1,–,–
–,0.16,199,< 14,COc1cc(C(=O)NS(C)(=O)=O)ccc1-c1cnc(Sc2cccc(C)c2)c(Cl)c1,–,–
–,0.74,–,–,CS(=O)(=O)NC(=O)c1cc(F)c(Oc2ccc(Cl)c(Cl)c2)cc1F,> 30,Ki [1]: > 30 µM
–,3.04,< 14,28,CC(C)COc1ncc(-c2ccc(C(=O)NS(C)(=O)=O)c(F)c2)cc1Cl,18,–
–,–,< 14,33,COc1cc(C(=O)NS(C)(=O)=O)ccc1-c1cnc(Oc2cc(F)ccc2F)c(Cl)c1,23.7,–
< 5,–,–,–,CS(=O)(=O)NC(=O)c1cscc1SCc1ccc(Cl)c(Cl)c1,–,–
–,0.26,> 399,< 14,CC(C)COc1ncc(-c2ccc(C(=O)NS(C)(=O)=O)cc2C2=CCOC2)cc1Cl,> 42,–
< 5,–,–,–,CS(=O)(=O)NC(=O)c1ccc(=O)n(Cc2ccc(Cl)c(Cl)c2)c1,–,–
–,> 42,19,< 14,CC(C)COc1ncc(-c2ccc(C(=O)NS(C)(=O)=O)cc2C(=O)N(C)C)cc1Cl,–,–

Structure (SMILES),inhibition [2] [%],IC50 [3] [µM],microsomal CLint at 1 µM [4] [µL/min/mg],microsomal CLint at 1 µM [5] [µL/min/mg],IC50 [6] [µM],further results
COc1cc(C(=O)NS(C)(=O)=O)ccc1-c1cnc(Oc2cc(Cl)cc(Cl)c2)c(Cl)c1,–,0.036,< 14,< 14,6,"clearance [7]: 9.33 to 12.2 mL/min/kg; fraction unbound at 0.75 h, 5 µM [8]: < 0.001"
